# Assay results reported in the EternaBench riboswitch data.
# Tested on: MS2 coat protein
# Experiment: apparent Kd, MS2 coat protein; higher = weaker binding; RNA-MaP array; FMN 200 µM where present
# In short: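 On Illumina sequencing-chip clusters, designs were transcribed by stalled E. coli RNA polymerase and titrated with SNAP-549-labelled MS2 coat protein (0.7 or 1.5 nM, doubling to 3 µM), without and then with constant ligand, in 100 mM Tris-HCl pH 7.5, 80 mM KCl, 4 mM MgCl2, BSA, DTT, yeast tRNA and Tween-20. Apparent Kd is the median of filtered per-cluster curve fits to green signal normalised to red-channel RNA signal and control-cluster median Fmax.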
# [1] = designed as: ON switch for flavin mononucleotide, no ligand
# [2] = ligand present: flavin mononucleotide, designed as: ON switch for flavin mononucleotide
# [3] = designed as: OFF switch for flavin mononucleotide, no ligand
# [4] = ligand present: flavin mononucleotide, designed as: OFF switch for flavin mononucleotide
Sequence,apparent Kd [1] [nM],apparent Kd [2] [nM],apparent Kd [3] [nM],apparent Kd [4] [nM]
AAAAAAAAAACGCAGGAUAUCCAAAAAAAAACAUGAGGAUCACCCAUGUAAAAAAAAAAAAAAUGGGAGAAGGGUGAAAAAAAAAA,114,51,–,–
AAAAAAAAAAGGCAGGAUAUCCAAAAAAAAACAUGAGGAUCACCCAUGUAAAAAAAAAAAAAAUGGGAGAAGGGCCAAAAAAAAAA,39.2,14.3,–,–
AAAAAACAAGGAUAUACGCACGAGGAUUGUCUUAAUUUUUGACAUGAGGAUCACCCAUGUAGAAGGUGUUAAAA,–,–,75.7,79.2
AAAAAACAUGAGGAUCACCCAUGUCAAAAGACAUGAGGAUAUGUACAGACUUCGGUCUGUACAGAAGGCAUGAAAA,489,43.6,–,–
AAAAAACAUGAGGAUCACCCAUGUCUUCGGACGUGAGGAUAUGUACAGACUUCGGUCUGUACAGAAGGCACGUAAA,51,23,–,–
AAAAAACAUGAGGAUCACCCAUGUGAGGAUAUCACUAGUCAGUCCUCGGAGUGAGUUCUGAGAAGGCACAUAAA,–,–,118,106
AAAAAACAUGAGGAUCACCCAUGUGAGGAUAUGCUAAAAAAAUCCGCAUGAAAAAAUAGCAGAAGGCACAUAAA,–,–,32.9,106
AAAAAACAUGAGGAUCACCCAUGUUAGGAUAUCCUGCAGAAAAAAAAAAAAAACUGCAGGAGAAGGAGCAAGGA,–,–,90,104
AAAAAACAUGAGGAUCACCCAUGUUAGGAUAUCGUGCAGAAAAAAAAAAAAAACUGCACGAGAAGGAACAAGGA,–,–,74.5,98.8
AAAAAAUGAGGAUAUACAUGAAAAAAAAAAAAAAAAAAAAAACAUGAGGAUCACCCAUGUAGAAGGCGUAAAAA,–,–,51.2,41.4
AAAAACGGAGGAUAUACAAAAAAAAAAAAAAAAAAAAUGGGACAUGAGGAUCACCCAUGUAGAAGGCCGAAAAA,–,–,72,164
AAAAACUCAGGAUAUAUUAUGGGACAAUGAAGGAAGAUAAAACAUGAGGAUCACCCAUGUAGAAGGGAGAAAAA,–,–,58.5,67.5
AAAAAGCGAGGAUAUACAUGAGGAUCACCCAUGUAAAAAAAAAGAGAUGAAACAUCAUGUAGAAGGCGCAAAAA,–,–,211,134
AAAAAGCGAGGAUAUACAUGAGGAUCACCCAUGUCAAAAGGUAAGACCGCAGAAAAAAGUAGAAGGCGCAAAAA,–,–,63,137
AAAAAGUCAGGAUAUCGGAAAAAAAAAAAAAAAAAAAAAAACGAGAAGGGACAUGAGGAUCACCCAUGUAAAAA,–,–,55.8,68.2
AAAAAGUCAGGAUAUGUCAAAGGUCACGAAAGUGACAAAGGACAGAAGGGACAUGAGGAUCACCCAUGUAAAAA,–,–,30.2,46.1
AAAACACGCGAGAAGGAGGCCUGAUCCUCCACAUGAGGAUCACCCAUGUGCCUAGGAUAUCGCAACCUUUCAGGUUACACCUGG,–,–,70,10.2
AAAACAUGAGGAUCACCCAUGUAAAGAUCGGUUAAUUAAAGUGAGGAUAUACAAAAUUUUAUAUAGUAGAAGGCACUGGGUACA,30.2,33.4,–,–
AAAACGCAAGGAUAUACAUGAGGAUCACCCAUGUAGACAAUAUAAAGGGUCUCACCAUGUAGAAGGUGCUACCC,–,–,21.3,16.5

Sequence,apparent Kd [1] [nM],apparent Kd [2] [nM],apparent Kd [3] [nM],apparent Kd [4] [nM]
AAAACUGCUCAGGAUAUUUGUGUGUCAGGGCAUAAAGAAGGGAGCACAUGAGGAUCACCCAUGUGUUGGGUUCC,–,–,98.5,149
AAAAGACAUGAGGAUCACCCAUGUCAAGACGUAGGAGGAUAUGUCGUGAAAAAAGACUUGACAGAAGGCCUGUGUC,18.7,15.4,–,–
AAAAGACAUGAGGAUCACCCAUGUCAAGACGUGGGAGGAUAUGUAUGGAAACCAGACUGUACAGAAGGCCUCUGUC,57,70.5,–,–
AAAAGACAUGAGGAUCACCCAUGUCUUCGGACAUGAGGAUAUGUACAGACUUCGGUCUGUACAGAAGGCAUGUCAA,39.8,17.2,–,–
AAAAGACAUGAGGAUCACCCAUGUGAAAACAUACAAGGAUAUGUGUGGAAACCGUACUAUACAGAAGGUGUAUGUC,34.8,20,–,–
AAAAGGCUAGGAUAUACCAGUGGGUGUAAGAACUCAAAUUUACAUGAGGAUCACCCAUGUAGAAGGAGUAAAAU,–,–,20.4,30.2
AAAAGUUGAGGAUAUACAAAAUGAUUGCGAAAUCAAUUAAAACAUGAGGAUCACCCAUGUAGAAGGCGAUAAAA,–,–,31.1,25.9
AAAAUACAUGAGGAUCACCCAUGUGAGUCGAACGCAGGAUAUCGCCGUUGAAAAGGGCGGCGAGAAGGGUGCCGAA,62.5,46.8,–,–
AAAAUCGAAGGAUAUACAUAUCCUUUAGCGGCAAUGCCGCGACAUGAGGAUCACCCAUGUAGAAGGUCGUAAAA,–,–,27.6,31.5
AAAAUCUAUAGAGGAUAUCGUUCUUAAAGAGAAUGAGAAGGCUAACAAUCAUGAGGACAUGAGGAUCACCCAUGUUGUGACCAU,19.1,9.71,–,–
AAAAUGAGUCAAGGAUAUCCGAGCAGAAUGCUAGGAGAAGGUGACAUGAGGAUCACCCAUGUCUCUCCGAGCAUGGUAUUCUCA,–,–,27.1,31.9
AAACACGGACAUGAGGAUCACCCAUGUGGCGAAAGCCUAACUAGAAGGCAGUAUGCAAAGCAUUCUGAGGAUAUGGGUUCCGUG,188,18.1,–,–
AAACACGGACAUGAGGAUCACCCAUGUGGCGAAAGCCUUGGAAGAAGGCCGAUAGCAAAGCUAUCGGAGGAUAUUCAUACCGUG,17.2,5.78,–,–
AAACACGGACAUGAGGAUCACCCAUGUGGCGAUAGCCUUGGGAGAAGGUAUAAAUAAAAUAAUAAUUAGGAUAUUCAUACCGUG,275,108,–,–
AAACACGGCGAACCGGCGUUCGUACAUGAGGAUCACCCAUGUCAGGAUAUCUCGAUCUUUGAAUGAGAGAAGGGACAGGAUCCU,–,–,700,375
AAACAGCGAAGAUAAUAAUGAAUACAUGAGGAUCACCCAUGUAAGGAUAUCGUCAGGAAUACUGACGAGAAGGUACAUACGCUG,–,–,16,22.4
AAACAGGGAGGAUAUACAUAGAUCGUCUAACCUAAUUGGUCACAUGAGGAUCACCCAUGUAGAAGGCCCUUAGG,–,–,24.6,144
AAACAGUACGAGAAGGGCUACAUGAGGAUCACCCAUGUAGACGGUCGUGUGGCAGGAUAUCGAACACACCCAAAACGGUGCGUU,–,–,5.9,7.43
AAACAUGUCCGAGGAUAUCUGGAAACAUUUCCAAGAGAAGGCGGACAUGAGGAUCACCCAUGUCUCUCCUCAUCAAAUCCGAGU,–,–,9.24,89.3

Sequence,apparent Kd [1] [nM],apparent Kd [2] [nM],apparent Kd [3] [nM],apparent Kd [4] [nM]
AAAGACAGACAUGAGGAUCACCCAUGUUACGAAGAUACUGGGAGAAGGGCGAUUGCAAAGCAAUCGCAGGAUAUUCGUAUUGUC,25.8,13.2,–,–
AAAGACAGAGGAUAUGCACGCCGACCCGGGCGGGAAGUCGGACAUGAGGAUCACCCAUGUAGAAGGCUGAGAAA,–,–,11.3,14.8
AAAGAGCGAGGAUAUACAUGAGGAUCACCCAUGUGAAGAUGCAUGGUCUGAACGUCUGGUAGAAGGCGUAUGAA,–,–,161,182
AAAGCAACAUGAGGAUCACCCAUGUAGGAUAUCGCUAUUGUAAUCAUGAAACAUGAUUACAAUAGCGAGAAGGACAUAUGCAAA,–,–,11.3,12.9
AAAGCCAACGAAGGAUAUACAAACAUGAGGAUCACCCAUGUGUCUUUCGUGUAACUGGAAUUCGGGUAGAAGGUCGUUGACAUA,–,–,14.9,21.7
AAAGCGGGAUAGAAGGUCUGCUUGGUGUAUUACAUGAGGAUCACCCAUGUAGAAGGAUAUAUCUCAUUCUUGGGCUCACCCAAA,–,–,208,367
AAAGUGUCAGGAUAUUGUUAGUUUAGUUGUUUGUAUUAGUUCGAGAAGGGACAUGAGGAUCACCCAUGUUGAAA,–,–,34,32.9
AAAUAAACUACCAAGAUAUCCUCACAUGAGGAUCACCCAUGUCAGGAUAUUUGUCCUAAAAGGACAGAGAAGGGACGUGGUAGA,–,–,6.24,14.8
AAAUAAACUAGCAUAAUAACCUCACAUGAGGAUCACCCAUGUAAGGAUAUCUGUCCUAAAAGGACAGAGAAGGUACGUGCUAGG,–,–,4.72,4.88
AAAUAACUAGGAUAUCGAGGCACAGACAUGAGGAUCACCCAUGUGUGGUCUUCGUGCUUACGAGAAGGAGUACGGC,–,–,672,274
AAAUAAGUUGCAGGAUAUUAUUUUUAAUAAAUAUAAGAAGGGCAACAAACCUCACAUGAGGAUCACCCAUGUACCCAUGCAUCU,–,–,97.8,38.4
AAAUACCAAGGAUAUACAUGAGGAUCACCCAUGUACAAACCCGUGGAACGGAUCUUUGGUAGAAGGUGGACAUA,–,–,13.9,11.9
AAAUCAGUAGGAUAUACGAUUUUAUGCUAGAUAGAGGGACCACAUGAGGAUCACCCAUGUAGAAGGACUAGAUA,–,–,20.2,21.4
AAAUUUAACGAAGGAUAUGGAUACAUGAGGAUCACCCAUGUAUAUUUUGUGAUCUUGUAAAAGUACCAGAAGGUCGUAUACAUA,–,–,85.7,208
AAAUUUAACGAAGGAUAUGGUUACAUGAGGAUCACCCAUGUAUAUUUUGUGAUCUUGUUUAAGUUCCAGAAGGUCGUAUACAUA,–,–,74.1,294
AACAAGAGGAUCACCCAUGUAACAUGAGGAUCACCCAUGUUCAAGGAUAUGUACAUGAUACAUGUACAGAAGGUGAAUUGGACU,–,–,21,36.2
AACACGAGAGGUGUUGUCUAAUCACAUGAGGAUCACCCAUGUAAGGAUAUCGCGGCUAUCGGCAUCGAGAAGGUACAGGGAGCA,–,–,17.8,38.2
AACACGCUAACAAGCGACAUGAGGAUCACCCAUGUAAGGACACAGGAUAUCCGGAGUCAUAGGCCGGAGAAGGGUGAUCCUACC,33.4,19.7,–,–
